From ChEMBL document CHEMBL4325904 (Eur J Med Chem, 2019) come the findings set out here.

Each structure is given as a SMILES string. Calls of active or inactive are those of the source. The rule behind the calls is not given here.

One data set relates to Kasumi 1. Kind of data set: Antiproliferative activity against human Kasumi-1 cells after 72 hrs by resazurin dye-based assay. Type of data set: functional, cell-based. The settings on record: Kasumi 1, 72 h. A digest of the protocol: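 KASUMI-1 cells incubated with compounds for 72 hr; viability read with resazurin reagent. IC50 taken as the mean of three experiments, each run in duplicate.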

Data set [1] is filed under the species Homo sapiens. Kind of data set: Selectivity ratio of IC50 for recombinant N-terminal GST-tagged human HDAC7 (518 to 991 residues) to IC50 for recombinant N-terminal GST-tagged human HDAC6 (1 to 1215 residues).
Data set [2] has as its target T1, Polyamine deacetylase HDAC10 (Homo sapiens, UniProt Q969S8).
T1 sequence (Q969S8 whole entry): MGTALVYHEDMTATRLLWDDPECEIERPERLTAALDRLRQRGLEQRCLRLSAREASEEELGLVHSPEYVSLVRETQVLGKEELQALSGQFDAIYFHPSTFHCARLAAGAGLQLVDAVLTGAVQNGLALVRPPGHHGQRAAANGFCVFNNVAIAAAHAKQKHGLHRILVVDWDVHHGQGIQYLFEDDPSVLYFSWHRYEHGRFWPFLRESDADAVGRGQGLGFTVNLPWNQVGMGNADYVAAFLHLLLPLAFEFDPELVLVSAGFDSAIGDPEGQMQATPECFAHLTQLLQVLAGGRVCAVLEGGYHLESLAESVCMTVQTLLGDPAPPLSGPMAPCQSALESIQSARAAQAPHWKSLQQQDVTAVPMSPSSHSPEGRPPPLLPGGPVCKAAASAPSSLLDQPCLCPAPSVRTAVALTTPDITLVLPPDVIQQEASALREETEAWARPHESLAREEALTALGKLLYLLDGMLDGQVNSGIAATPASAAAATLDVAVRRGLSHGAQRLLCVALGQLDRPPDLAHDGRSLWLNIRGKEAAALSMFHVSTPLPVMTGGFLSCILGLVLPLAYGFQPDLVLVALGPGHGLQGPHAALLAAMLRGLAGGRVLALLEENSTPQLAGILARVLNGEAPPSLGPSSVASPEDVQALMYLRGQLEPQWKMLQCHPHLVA
Nature of the data set: Inhibition of human HDAC10 using RHKK-Ac as substrate by fluorimetric assay.

A short description of data set [3]: Drug uptake in human A549 cells cytoplasm at 1 uM after 2 hrs by naphthalimide dye-based inverted light fluorescence confocal microscopic analysis. Type of data set: ADME, subcellular. To be noted: a549, 2 h. A digest of the protocol:
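A549 cells incubated 2 hours with compound at 1 µM; intracellular distribution imaged by confocal microscopy with 405 nm laser excitation, emission collected at 460–560 nm.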

The species entered for data set [4] is Homo sapiens. Kind of data set: Selectivity ratio of IC50 for recombinant full length C-terminal FLAG/His-tagged human HDAC1 (1 to 482 residues) to IC50 for recombinant N-terminal GST-tagged human HDAC6 (1 to 1215 residues).
The next data set has as its target Histone deacetylase 1 (Homo sapiens, UniProt Q13547). Nature of the data set: Inhibition of recombinant full length C-terminal FLAG/His-tagged human HDAC1 (1 to 482 residues) expressed in sf21 cells using RHK-K(Ac)-AMC as substrate by fluorimetric assay.
For data set [5], the species on record is Homo sapiens. Nature of the data set: Selectivity ratio of IC50 for recombinant full length C-terminal GST-tagged human HDAC2 (1 to 488 residues) to IC50 for recombinant N-terminal GST-tagged human HDAC6 (1 to 1215 residues).
Data set [6] addresses Histone deacetylase 3/Nuclear receptor corepressor 2 (HDAC3/NCoR2) (Homo sapiens, UniProt O15379). Type of data set: cell-based.
In the next data set the target is T2, Histone deacetylase 8 (Homo sapiens, UniProt Q9BY41).
T2 sequence (Q9BY41 whole entry): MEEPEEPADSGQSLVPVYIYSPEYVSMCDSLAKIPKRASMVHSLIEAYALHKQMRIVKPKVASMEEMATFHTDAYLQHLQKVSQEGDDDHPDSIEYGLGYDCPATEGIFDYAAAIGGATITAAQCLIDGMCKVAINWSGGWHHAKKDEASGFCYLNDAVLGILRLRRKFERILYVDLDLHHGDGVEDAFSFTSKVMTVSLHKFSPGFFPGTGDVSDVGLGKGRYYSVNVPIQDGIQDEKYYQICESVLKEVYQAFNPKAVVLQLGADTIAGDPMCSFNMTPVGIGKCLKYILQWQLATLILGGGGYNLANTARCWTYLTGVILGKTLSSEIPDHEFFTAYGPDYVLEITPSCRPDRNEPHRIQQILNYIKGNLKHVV
Nature of the data set: Inhibition of recombinant C-terminal His-tagged human HDAC8 (1 to 377 residues) expressed in Baculovirus infected insect cells using RHK-K(Ac)-AMC as substrate by fluorimetric assay.

Data set [7] is filed under the species Homo sapiens. Kind of data set: Selectivity ratio of IC50 for recombinant N-terminal GST-tagged /C-terminal His-tagged human HDAC4 (627 to 1084 residues) to IC50 for recombinant N-terminal GST-tagged human HDAC6 (1 to 1215 residues).
The target of the next data set is Histone deacetylase 4 (Homo sapiens, UniProt P56524). Nature of the data set: Inhibition of recombinant N-terminal GST-tagged /C-terminal His-tagged human HDAC4 (627 to 1084 residues) expressed in Baculovirus infected insect cells using Boc-Lys(trifluoroacetyl)-AMC as substrate by fluorimetric assay.
The next data set concerns Danio rerio. Nature of the data set: Antiangiogenic activity in zebrafish embryo assessed as effect on blood vessel development at 10 uM administered from 24 to 50 hrs post fertilization for 24 hrs and measured after 72 hrs by alkaline phosphatase assay. Format: functional, organism-based. A digest of the protocol: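 Zebrafish embryos exposed at 10 µM from 24–50 hpf alongside vehicle-only controls; at 72 hpf embryos stained with alkaline phosphatase to visualise blood vessels.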

The target in the next data set is Histone deacetylase 2 (Homo sapiens, UniProt Q92769). Kind of data set: Inhibition of recombinant full length C-terminal GST-tagged human HDAC2 (1 to 488 residues) expressed in insect cells using RHK-K(Ac)-AMC as substrate by fluorimetric assay.
Histone deacetylase 2, sequence (Q92769 whole entry, the tested form may be a part): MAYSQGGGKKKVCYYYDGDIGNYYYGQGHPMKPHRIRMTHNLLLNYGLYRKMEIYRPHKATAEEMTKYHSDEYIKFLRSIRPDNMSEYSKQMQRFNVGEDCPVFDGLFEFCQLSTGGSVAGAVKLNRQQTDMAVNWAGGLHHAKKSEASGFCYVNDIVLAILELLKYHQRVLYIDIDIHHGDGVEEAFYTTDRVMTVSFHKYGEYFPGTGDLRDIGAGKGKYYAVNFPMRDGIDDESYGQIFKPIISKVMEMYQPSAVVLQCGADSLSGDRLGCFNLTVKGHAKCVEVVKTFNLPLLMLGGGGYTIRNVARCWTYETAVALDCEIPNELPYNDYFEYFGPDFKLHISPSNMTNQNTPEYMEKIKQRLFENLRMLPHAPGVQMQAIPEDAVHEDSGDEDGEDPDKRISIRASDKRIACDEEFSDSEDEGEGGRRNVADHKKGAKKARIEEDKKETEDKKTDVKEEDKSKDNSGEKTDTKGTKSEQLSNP

Histone deacetylase 3/Nuclear receptor corepressor 2 (HDAC3/NCoR2), sequence (O15379 whole entry): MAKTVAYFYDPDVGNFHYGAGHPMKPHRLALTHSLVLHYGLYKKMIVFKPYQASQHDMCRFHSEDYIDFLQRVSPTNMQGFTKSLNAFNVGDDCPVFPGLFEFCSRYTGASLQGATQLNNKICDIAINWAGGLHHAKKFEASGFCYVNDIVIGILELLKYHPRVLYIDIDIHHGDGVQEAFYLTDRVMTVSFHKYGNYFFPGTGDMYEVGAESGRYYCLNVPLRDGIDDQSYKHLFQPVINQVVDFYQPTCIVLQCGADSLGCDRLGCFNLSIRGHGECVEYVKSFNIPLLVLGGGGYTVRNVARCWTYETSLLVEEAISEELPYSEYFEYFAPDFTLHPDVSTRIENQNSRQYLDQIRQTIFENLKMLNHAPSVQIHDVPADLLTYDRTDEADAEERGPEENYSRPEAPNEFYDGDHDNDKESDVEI
Histone deacetylase 3/Nuclear receptor corepressor 2 (HDAC3/NCoR2), sequence (Q9Y618 whole entry, further chain): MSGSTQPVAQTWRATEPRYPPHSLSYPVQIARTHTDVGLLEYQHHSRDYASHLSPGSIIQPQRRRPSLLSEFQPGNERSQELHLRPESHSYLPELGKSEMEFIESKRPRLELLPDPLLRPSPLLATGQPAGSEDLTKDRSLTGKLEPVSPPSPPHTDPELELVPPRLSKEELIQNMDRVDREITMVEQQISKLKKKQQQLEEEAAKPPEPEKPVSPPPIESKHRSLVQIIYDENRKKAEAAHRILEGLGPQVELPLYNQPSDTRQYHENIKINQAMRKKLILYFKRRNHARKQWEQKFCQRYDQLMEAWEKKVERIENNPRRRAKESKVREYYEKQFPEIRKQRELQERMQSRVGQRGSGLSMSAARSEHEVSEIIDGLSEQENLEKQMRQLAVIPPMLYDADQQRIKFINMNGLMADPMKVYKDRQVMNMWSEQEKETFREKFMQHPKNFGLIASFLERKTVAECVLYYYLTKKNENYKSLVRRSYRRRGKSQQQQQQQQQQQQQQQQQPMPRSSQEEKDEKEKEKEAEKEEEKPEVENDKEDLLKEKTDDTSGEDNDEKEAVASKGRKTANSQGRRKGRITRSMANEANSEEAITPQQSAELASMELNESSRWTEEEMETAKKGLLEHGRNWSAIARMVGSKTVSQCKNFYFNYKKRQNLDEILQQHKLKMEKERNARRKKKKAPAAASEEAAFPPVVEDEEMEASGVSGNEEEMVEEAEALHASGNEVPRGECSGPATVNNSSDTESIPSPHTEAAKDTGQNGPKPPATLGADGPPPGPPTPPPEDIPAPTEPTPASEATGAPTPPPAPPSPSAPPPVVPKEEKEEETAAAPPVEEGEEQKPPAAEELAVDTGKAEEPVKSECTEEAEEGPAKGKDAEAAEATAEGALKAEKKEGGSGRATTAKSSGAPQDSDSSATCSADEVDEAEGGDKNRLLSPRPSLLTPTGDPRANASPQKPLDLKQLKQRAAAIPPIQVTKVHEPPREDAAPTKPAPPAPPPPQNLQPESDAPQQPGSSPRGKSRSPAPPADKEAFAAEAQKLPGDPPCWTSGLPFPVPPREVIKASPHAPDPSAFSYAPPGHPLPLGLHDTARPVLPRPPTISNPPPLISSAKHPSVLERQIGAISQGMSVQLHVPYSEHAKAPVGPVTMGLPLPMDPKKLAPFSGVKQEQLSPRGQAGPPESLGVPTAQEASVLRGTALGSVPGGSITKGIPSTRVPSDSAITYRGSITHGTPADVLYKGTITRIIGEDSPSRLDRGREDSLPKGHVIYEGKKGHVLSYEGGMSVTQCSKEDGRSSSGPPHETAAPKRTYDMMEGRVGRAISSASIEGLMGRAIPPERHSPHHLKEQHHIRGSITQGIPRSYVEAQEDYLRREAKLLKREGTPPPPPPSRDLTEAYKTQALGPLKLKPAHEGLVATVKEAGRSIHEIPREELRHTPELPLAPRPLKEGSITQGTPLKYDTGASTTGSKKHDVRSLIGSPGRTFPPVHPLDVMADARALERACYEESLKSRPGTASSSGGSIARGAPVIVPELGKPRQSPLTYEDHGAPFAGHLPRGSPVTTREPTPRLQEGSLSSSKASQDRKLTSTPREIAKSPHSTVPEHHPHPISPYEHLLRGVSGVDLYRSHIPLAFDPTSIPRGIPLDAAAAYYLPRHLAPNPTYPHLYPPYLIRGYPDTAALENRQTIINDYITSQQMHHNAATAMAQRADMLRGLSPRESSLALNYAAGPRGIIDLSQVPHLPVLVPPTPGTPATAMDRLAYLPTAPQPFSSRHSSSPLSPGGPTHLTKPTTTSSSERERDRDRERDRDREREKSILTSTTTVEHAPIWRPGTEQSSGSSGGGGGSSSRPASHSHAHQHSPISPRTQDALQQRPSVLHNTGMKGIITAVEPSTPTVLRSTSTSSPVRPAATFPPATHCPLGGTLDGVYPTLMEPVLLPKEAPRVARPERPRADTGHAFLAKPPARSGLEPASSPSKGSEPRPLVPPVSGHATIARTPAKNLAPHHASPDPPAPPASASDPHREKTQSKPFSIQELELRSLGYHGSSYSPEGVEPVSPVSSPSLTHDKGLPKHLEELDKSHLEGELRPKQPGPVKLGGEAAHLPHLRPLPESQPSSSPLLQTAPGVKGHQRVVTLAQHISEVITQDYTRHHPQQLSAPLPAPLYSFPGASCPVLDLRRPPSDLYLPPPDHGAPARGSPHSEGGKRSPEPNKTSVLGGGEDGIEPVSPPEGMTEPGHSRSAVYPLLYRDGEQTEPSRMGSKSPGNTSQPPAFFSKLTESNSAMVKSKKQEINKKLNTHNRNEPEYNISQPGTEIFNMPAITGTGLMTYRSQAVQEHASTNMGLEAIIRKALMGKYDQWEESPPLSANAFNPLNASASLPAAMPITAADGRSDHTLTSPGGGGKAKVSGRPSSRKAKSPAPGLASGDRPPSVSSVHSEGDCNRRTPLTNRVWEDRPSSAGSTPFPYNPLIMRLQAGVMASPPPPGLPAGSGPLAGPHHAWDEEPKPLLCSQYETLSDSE
Histone deacetylase 4, sequence (P56524 whole entry, the tested form may be a part): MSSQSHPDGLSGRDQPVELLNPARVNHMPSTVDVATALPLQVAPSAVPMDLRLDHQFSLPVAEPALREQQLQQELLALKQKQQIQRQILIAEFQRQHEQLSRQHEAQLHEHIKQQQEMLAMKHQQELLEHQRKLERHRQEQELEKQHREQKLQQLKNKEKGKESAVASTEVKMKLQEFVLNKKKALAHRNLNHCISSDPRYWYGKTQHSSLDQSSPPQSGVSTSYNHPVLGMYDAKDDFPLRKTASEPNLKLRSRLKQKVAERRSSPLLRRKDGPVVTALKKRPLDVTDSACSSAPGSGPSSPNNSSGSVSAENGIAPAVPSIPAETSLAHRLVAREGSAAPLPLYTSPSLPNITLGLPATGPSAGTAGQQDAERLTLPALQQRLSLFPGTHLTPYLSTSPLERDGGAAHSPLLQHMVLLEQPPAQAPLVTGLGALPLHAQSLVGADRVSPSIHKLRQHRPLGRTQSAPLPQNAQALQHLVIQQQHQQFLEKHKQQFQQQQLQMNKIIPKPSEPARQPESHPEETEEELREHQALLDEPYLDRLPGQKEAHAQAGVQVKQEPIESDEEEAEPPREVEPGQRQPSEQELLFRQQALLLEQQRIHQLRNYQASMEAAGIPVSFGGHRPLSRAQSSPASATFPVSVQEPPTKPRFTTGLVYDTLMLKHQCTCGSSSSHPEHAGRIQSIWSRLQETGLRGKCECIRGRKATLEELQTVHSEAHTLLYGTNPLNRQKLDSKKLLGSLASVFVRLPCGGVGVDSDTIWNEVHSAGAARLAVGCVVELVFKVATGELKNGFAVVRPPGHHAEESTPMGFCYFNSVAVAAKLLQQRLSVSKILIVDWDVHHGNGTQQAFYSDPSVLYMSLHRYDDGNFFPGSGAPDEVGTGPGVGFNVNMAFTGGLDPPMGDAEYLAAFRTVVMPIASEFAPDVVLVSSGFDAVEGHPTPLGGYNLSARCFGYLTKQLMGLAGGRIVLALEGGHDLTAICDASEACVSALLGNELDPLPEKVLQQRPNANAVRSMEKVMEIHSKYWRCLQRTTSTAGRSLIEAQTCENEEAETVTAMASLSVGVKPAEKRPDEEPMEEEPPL
Histone deacetylase 1, sequence (Q13547 whole entry, the tested form may be a part): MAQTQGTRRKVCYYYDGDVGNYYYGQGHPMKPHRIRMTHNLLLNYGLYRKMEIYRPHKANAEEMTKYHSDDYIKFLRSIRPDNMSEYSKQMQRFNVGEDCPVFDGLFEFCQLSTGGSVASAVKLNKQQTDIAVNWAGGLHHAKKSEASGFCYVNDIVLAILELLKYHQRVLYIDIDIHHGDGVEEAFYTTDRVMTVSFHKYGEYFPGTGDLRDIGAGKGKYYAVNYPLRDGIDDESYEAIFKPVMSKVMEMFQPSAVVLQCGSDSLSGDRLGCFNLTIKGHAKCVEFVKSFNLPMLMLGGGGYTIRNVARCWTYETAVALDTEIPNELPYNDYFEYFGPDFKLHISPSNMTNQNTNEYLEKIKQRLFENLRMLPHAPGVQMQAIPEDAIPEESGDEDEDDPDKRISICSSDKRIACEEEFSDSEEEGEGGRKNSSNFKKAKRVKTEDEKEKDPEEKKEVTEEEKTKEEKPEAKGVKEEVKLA

`CCCNc1ccc2c3c(cccc13)C(=O)N(CCCCCC(=O)NO)C2=O`: the IC50 is 96 nM in the data set with Kasumi 1; 320 nM in data set [2]; 590 nM at Histone deacetylase 1; 110 nM in data set [6]; 1520 nM on Histone deacetylase 8; > 10000 nM on Histone deacetylase 4. In addition, on Histone deacetylase 2, the IC50 is 420 nM. The Ratio IC50 is 1900 in the data set listed under Homo sapiens [1], 120 to 123 in the data set filed under Homo sapiens [4], 88 in the data set listed under Homo sapiens [5] and > 2000 in the data set listed under Homo sapiens [7]. For the same molecule, the Drug uptake result in data set [3] is “Active”. For the same molecule, the result with Danio rerio was Active.
Regarding `O=C(CCCCCN1C(=O)c2cccc3c(NCc4ccccc4)ccc(c23)C1=O)NO`, the IC50 in the data set with Kasumi 1 worked out at 360 nM; in data set [2], 660 nM; on Histone deacetylase 1, 1980 nM; in data set [6] it was 360 nM; at Histone deacetylase 8 it was 2460 nM; at Histone deacetylase 4, 5500 nM. Also, at Histone deacetylase 2, the half-maximal inhibitory concentration (IC50) was 850 nM. Also, the Ratio IC50 is 910 in the data set listed under Homo sapiens [1], 560 to 566 in the data set listed under Homo sapiens [4], 240 in the data set filed under Homo sapiens [5] and 1500 in the data set filed under Homo sapiens [7]. In [3], the Drug uptake entry is listed as “Active”. Also, the outcome in the data set on Danio rerio was Active.
